Assay results reported in ChEMBL document CHEMBL1124602, “Diethylstilbestrol-linked cytotoxic agents: synthesis and binding affinity for estrogen receptors” (J Med Chem, 1989).
The source made the active and inactive calls. The rule behind the calls is not given here.

What follows are molecules tested against T1, Estrogen receptor (Rattus norvegicus) (UniProt P06211+Q62986) (assay: Relative binding affinity (RBA) for estrogen receptor of rat uterine cytosol compared to [3H]estradiol). Conditions: not given.
Assay type: protein assay
Procedure, shortened: (§1)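 Competitive binding: rat uterine cytosol incubated 30 min at 18 °C with 5 × 10⁻⁹ [³H]estradiol, alone or with increasing competitor (10⁻⁹ to 10⁻⁵ M). Unlabeled estradiol serves as the reference competitor for relative binding affinity.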
In the case of `CCOCCCC[C@H](c1ccc(O)cc1)[C@@H](CC)c1ccc(O)cc1`, the relative binding affinity (RBA) is reported as 1.2.
In the case of `CC[C@@H](c1ccc(O)cc1)[C@H](CCCC(=O)N(CC)CC)c1ccc(O)cc1`, the relative binding affinity (RBA) is reported as 1.
With `CC[C@@H](c1ccc(O)cc1)[C@H](CCCC(=O)O)c1ccc(O)cc1` the relative binding affinity (RBA) was 0.1.
`CC[C@@H](c1ccc(O)cc1)[C@H](CCCCO)c1ccc(O)cc1` gave a relative binding affinity (RBA) of 1.5.
`CC[C@@H](c1ccc(O)cc1)[C@H](CCCCI)c1ccc(O)cc1` showed a relative binding affinity (RBA) of 1.5.
For `CCCCCCCC[C@H](c1ccc(O)cc1)[C@@H](CC)c1ccc(O)cc1`, the relative binding affinity (RBA) was 0.2.
`CC[C@@H](c1ccc(O)cc1)[C@H](CCCCCl)c1ccc(O)cc1` was tested, and the relative binding affinity (RBA) was 3.
In the case of `CC[C@@H](c1ccc(O)cc1)[C@H](CCCC(=O)Oc1ccc(Cl)cc1)c1ccc(O)cc1`, the relative binding affinity (RBA) is reported as 0.3.
Work on `CC[C@@H](c1ccc(O)cc1)[C@H](CCCC(=O)Oc1c(Cl)c(Cl)c(Cl)c(Cl)c1Cl)c1ccc(O)cc1` yielded a relative binding affinity (RBA) of 0.3.
Work on `CCCC[C@H](c1ccc(O)cc1)[C@@H](CC)c1ccc(O)cc1` yielded a relative binding affinity (RBA) of 10.
`CC[C@@H](c1ccc(O)cc1)[C@H](CCCCOS(C)(=O)=O)c1ccc(O)cc1` was tested, and the relative binding affinity (RBA) was 1.8.
Molecule `CC[C@@H](c1ccc(O)cc1)[C@H](CCCCOC(=O)NCCCl)c1ccc(O)cc1` has a relative binding affinity (RBA) of 1.

The molecules below were run against T1, Estrogen receptor (Rattus norvegicus) (assay: Relative binding affinity (RBA) for estrogen receptor in rat uterine cytosol compared to [3H]estradiol; No binding). Conditions: Uterus.
Procedure, shortened: as §1
For `CC[C@@H](c1ccc(O)cc1)[C@H](CCCN[C@H]1C[C@H](O[C@H]2C[C@](O)(C(C)=O)Cc3c(O)c4c(c(O)c32)C(=O)c2c(OC)cccc2C4=O)O[C@@H](C)[C@H]1O)c1ccc(O)cc1`, the “relative binding affinity (RBA)” value was “inactive”.
